# In ChEMBL document CHEMBL3132745, “Synthesis and Antimicrobial Activities of His(2-aryl)-Arg and Trp-His(2-aryl) Classes of Dipeptidomimetics” (Medchemcomm, 2014):
# The source made the active and inactive calls.
# Columns and labels:
# [1] = Selectivity index, ratio of cytotoxicity against human KB cells to IC50 for Cryptococcus neoformans ATCC 90113; format: toxicity, cell-based; details: read-out: Selectivity Index
# [2] = Selectivity index, ratio of cytotoxicity against human SKOV3 cells to IC50 for Cryptococcus neoformans ATCC 90113; format: toxicity, cell-based, SK-OV-3; details: read-out: Selectivity Index
# [3] = Selectivity index, ratio of cytotoxicity against pig LLC-PK1 cells to IC50 for Cryptococcus neoformans ATCC 90113; format: toxicity, cell-based; details: read-out: Selectivity Index
# [4] = Selectivity index, ratio of cytotoxicity against human SK-MEL cells to IC50 for Cryptococcus neoformans ATCC 90113; format: toxicity, cell-based; details: read-out: Selectivity Index
# Staphylococcus aureus [5] = test: Antibacterial activity against Staphylococcus aureus ATCC 29213 assessed as growth inhibition after 16-20 hrs by CLSI method; format: functional, organism-based
# Candida albicans = test: Antifungal activity against Candida albicans assessed as growth inhibition; format: functional, organism-based
# SK-OV-3 = test: Cytotoxicity against human SKOV3 cells assessed as cell viability after 48 hrs by neutral red uptake assay; format: cell-based; details: sk-ov-3, 48 h
# Procedure, shortened: (§1)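 Neutral red uptake assay on human cancer lines (SK-MEL, KB, BT-549, SK-OV-3) and noncancerous mammalian cells (VERO, LLC-PK1). Highest tested concentration was 10 µg/mL.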
# Aspergillus fumigatus = test: Antifungal activity against Aspergillus fumigatus assessed as growth inhibition; format: functional, organism-based
# Pichia kudriavzevii = test: Antifungal activity against Candida krusei assessed as growth inhibition; format: functional, organism-based
# Escherichia coli = test: Antibacterial activity against Escherichia coli ATCC 35218 assessed as growth inhibition after 16-20 hrs by CLSI method; format: functional, organism-based
# [6] = Selectivity index, ratio of cytotoxicity against human BT549 cells to IC50 for Cryptococcus neoformans ATCC 90113; format: toxicity, cell-based, BT-549; details: read-out: Selectivity Index
# Staphylococcus aureus [7] = test: Antibacterial activity against methicillin-resistant Staphylococcus aureus ATCC 33591 assessed as growth inhibition after 16-20 hrs by CLSI method; format: functional, organism-based
# Nakaseomyces glabratus = test: Antifungal activity against Candida glabrata assessed as growth inhibition; format: functional, organism-based
# SK-MEL = test: Cytotoxicity against human SK-MEL cells assessed as cell viability after 48 hrs by neutral red uptake assay; format: cell-based; procedure, shortened: as §1
# KB = test: Cytotoxicity against human KB cells assessed as cell viability after 48 hrs by neutral red uptake assay; format: cell-based; procedure, shortened: as §1
# BT-549 = test: Cytotoxicity against human BT549 cells assessed as cell viability after 48 hrs by neutral red uptake assay; format: cell-based; details: bt-549, 48 h; procedure, shortened: as §1
# LLC-PK1 = test: Cytotoxicity against pig LLC-PK1 cells assessed as cell viability after 48 hrs by neutral red uptake assay; format: cell-based, Sus scrofa; details: llc-pk1, 48 h; procedure, shortened: as §1
# [8] = Selectivity index, ratio of cytotoxicity against african green monkey Vero cells to IC50 for Cryptococcus neoformans ATCC 90113; format: toxicity, cell-based; details: read-out: Selectivity Index
# Vero = test: Cytotoxicity against african green monkey Vero cells assessed as cell viability after 48 hrs by neutral red uptake assay; format: cell-based; details: chlorocebus sabaeus; procedure, shortened: as §1
# Cryptococcus neoformans [9] = test: Antifungal activity against Cryptococcus neoformans ATCC 90113 assessed as growth inhibition after 70-74 hrs by CLSI method; format: functional, organism-based; details: Cryptococcus neoformans, ATCC 90113; for IC50: read-out: IC50
# Cryptococcus neoformans [10] = test: Ratio of amphotericin MFC to compound MFC for Cryptococcus neoformans ATCC 90113 after 70-74 hrs by CLSI method; format: functional
# Cryptococcus neoformans [11] = test: Ratio of amphotericin MIC to compound MIC for Cryptococcus neoformans ATCC 90113 after 70-74 hrs by CLSI method; format: functional
# Cryptococcus neoformans [12] = test: Ratio of amphotericin IC50 to compound IC50 for Cryptococcus neoformans ATCC 90113 after 70-74 hrs by CLSI method; format: functional
# [13] = Staphylococcus aureus, ATCC 33591
# [14] = Staphylococcus aureus, ATCC 33591, read-out: IC50
SMILES,selectivity ratio [1],selectivity ratio [2],selectivity ratio [3],selectivity ratio [4],IC50 (Staphylococcus aureus [5]),growth inhibition (GI) (Candida albicans),Activity (SK-OV-3),growth inhibition (GI) (Aspergillus fumigatus),growth inhibition (GI) (Pichia kudriavzevii),growth inhibition (GI) (Escherichia coli),selectivity ratio [6],growth inhibition (GI) (Nakaseomyces glabratus),Activity (SK-MEL),Activity (KB),Activity (BT-549),Activity (LLC-PK1),selectivity ratio [8],Activity (Vero),MFC (Cryptococcus neoformans [9]),MIC (Cryptococcus neoformans [9]),also measured
N[C@@H](Cc1c[nH]c2ccccc12)C(=O)N[C@@H](Cc1c[nH]c(-c2ccc(-c3ccccc3)cc2)n1)C(=O)NCc1ccccc1,> 18.5,> 18.5,> 18.5,> 18.5,2.6 µg/mL,inactive,> 10 µg/mL,inactive,inactive,inactive,> 18.5,inactive,> 10 µg/mL,> 10 µg/mL,> 10 µg/mL,> 10 µg/mL,> 18.5,> 10 µg/mL,1.25 µg/mL,1.25 µg/mL,MBC (Staphylococcus aureus [5]): 20 µg/mL; MIC (Staphylococcus aureus [5]): 5 µg/mL; MBC (Staphylococcus aureus [7]; [13]): 20 µg/mL; MIC (Staphylococcus aureus [7]; [13]): 10 µg/mL; IC50 (Staphylococcus aureus [7]; [14]): 4.31 µg/mL; IC50 (Cryptococcus neoformans [9]): 0.54 µg/mL
N=C(N)NCCC[C@H](NC(=O)[C@@H](N)Cc1c[nH]c(-c2ccc(-c3ccccc3)cc2)n1)C(=O)NCc1ccccc1,> 50,> 50,> 50,> 50,12.8 µg/mL,inactive,> 10 µg/mL,inactive,inactive,inactive,> 50,inactive,> 10 µg/mL,> 10 µg/mL,> 10 µg/mL,> 10 µg/mL,> 50,> 10 µg/mL,0.31 µg/mL,0.31 µg/mL,MBC (Staphylococcus aureus [5]): inactive; MIC (Staphylococcus aureus [5]): inactive; IC50 (Staphylococcus aureus [7]): Not Active; MBC (Staphylococcus aureus [7]): inactive; MIC (Staphylococcus aureus [7]): inactive; IC50 (Cryptococcus neoformans [9]): 0.2 µg/mL
CC(C)(C)OC(=O)N[C@@H](Cc1c[nH]c(-c2ccc(-c3ccccc3)cc2)n1)C(=O)N[C@@H](CCCNC(=N)N)C(=O)NCc1ccccc1,> 9.2,> 9.2,> 9.2,> 9.2,7.3 µg/mL,inactive,> 10 µg/mL,inactive,inactive,inactive,> 9.2,inactive,> 10 µg/mL,> 10 µg/mL,> 10 µg/mL,> 10 µg/mL,> 9.2,> 10 µg/mL,2.5 µg/mL,2.5 µg/mL,MIC (Staphylococcus aureus [5]): 10 µg/mL; MBC (Staphylococcus aureus [7]): inactive; MIC (Staphylococcus aureus [7]; [13]): 20 µg/mL; IC50 (Staphylococcus aureus [7]; [14]): 8.97 µg/mL; IC50 (Cryptococcus neoformans [9]): 1.09 µg/mL
CC(C)(C)c1ccc(-c2nc(C[C@H](N)C(=O)N[C@@H](CCCNC(=N)N)C(=O)NCc3ccccc3)c[nH]2)cc1,> 62.5,> 62.5,> 62.5,> 62.5,15.9 µg/mL,inactive,> 10 µg/mL,inactive,inactive,inactive,> 62.5,inactive,> 10 µg/mL,> 10 µg/mL,> 10 µg/mL,> 10 µg/mL,> 62.5,> 10 µg/mL,0.31 µg/mL,0.31 µg/mL,Ratio (Cryptococcus neoformans [10]): >4; Ratio (Cryptococcus neoformans [11]): >4; MBC (Staphylococcus aureus [5]): inactive; MIC (Staphylococcus aureus [5]): inactive; Ratio IC50 (Cryptococcus neoformans [12]): >4; IC50 (Staphylococcus aureus [7]): Not Active; MBC (Staphylococcus aureus [7]): inactive; MIC (Staphylococcus aureus [7]): inactive; IC50 (Cryptococcus neoformans [9]): 0.16 µg/mL
CC(C)(C)OC(=O)N[C@@H](Cc1c[nH]c(-c2cccc3ccccc23)n1)C(=O)N[C@@H](CCCNC(=N)N)C(=O)NCc1ccccc1,> 3.6,> 3.6,> 3.6,> 3.6,16.4 µg/mL,inactive,> 10 µg/mL,inactive,inactive,inactive,> 3.6,inactive,> 10 µg/mL,> 10 µg/mL,> 10 µg/mL,> 10 µg/mL,> 3.6,> 10 µg/mL,5 µg/mL,5 µg/mL,MBC (Staphylococcus aureus [7]): inactive; MIC (Staphylococcus aureus [7]; [13]): 20 µg/mL; IC50 (Staphylococcus aureus [7]; [14]): 13.2 µg/mL; IC50 (Cryptococcus neoformans [9]): 2.79 µg/mL
CC(C)(C)c1ccc(-c2nc(C[C@H](NC(=O)[C@@H](N)Cc3c[nH]c4ccccc34)C(=O)NCc3ccccc3)c[nH]2)cc1,> 2.21,> 2.21,> 2.21,> 2.21,11.7 µg/mL,inactive,> 10 µg/mL,inactive,inactive,inactive,> 2.21,inactive,> 10 µg/mL,> 10 µg/mL,> 10 µg/mL,> 10 µg/mL,> 2.21,> 10 µg/mL,10 µg/mL,10 µg/mL,MBC (Staphylococcus aureus [5]): inactive; MIC (Staphylococcus aureus [5]): 20 µg/mL; IC50 (Staphylococcus aureus [7]): Not Active; MBC (Staphylococcus aureus [7]): inactive; MIC (Staphylococcus aureus [7]): inactive; IC50 (Cryptococcus neoformans [9]): 4.53 µg/mL
